Experimental data from ChEMBL document CHEMBL2062373, “Discovery of pyrroloaminopyrazoles as novel PAK inhibitors” (J Med Chem, 2012).

Columns and labels:
[1] = molecular target: Serine/threonine-protein kinase MARK1 (Homo sapiens, UniProt Q9P0L2); experiment: Inhibition of MARK1
[2] = Volume of distribution at steady state in rat at 5 mg/kg, iv and 10 mg/kg, po; assay type: ADME, organism-based; details: in vivo, read-out: Vdss
[3] = molecular target: AMP-activated protein kinase, AMPK (Homo sapiens) (UniProt P54646+O43741+P54619+Q9UGJ0+Q9Y478+Q13131+Q9UGI9); experiment: Inhibition of AMPK at 1000 nM; assay type: protein-complex assay
[4] = molecular target: T1, Mitogen-activated protein kinase 1 (Homo sapiens, UniProt P28482); experiment: Inhibition of Erk2
T1 sequence (P28482 whole entry): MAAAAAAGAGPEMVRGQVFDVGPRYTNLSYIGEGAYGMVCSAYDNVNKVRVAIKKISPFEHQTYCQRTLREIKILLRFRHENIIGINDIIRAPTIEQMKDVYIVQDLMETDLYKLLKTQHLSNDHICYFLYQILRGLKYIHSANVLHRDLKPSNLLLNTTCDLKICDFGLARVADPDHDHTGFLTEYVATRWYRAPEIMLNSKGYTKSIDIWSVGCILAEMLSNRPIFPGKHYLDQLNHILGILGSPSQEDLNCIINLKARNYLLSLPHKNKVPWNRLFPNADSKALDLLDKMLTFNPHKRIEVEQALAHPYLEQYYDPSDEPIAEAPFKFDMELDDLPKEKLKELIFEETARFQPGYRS

[5] = Efflux ratio of permeability from basolateral to apical side over apical to basolateral side in human Caco2 cells; assay type: ADME, cell-based; details: Caco-2
Homo sapiens [6] = species on record: Homo sapiens; experiment: Inhibition of RSK at 1000 nM
Mus musculus [7] = experiment: Free dug level in mouse xenografted with human M24 cells at 3.75 mg/kg, po BID for 15 days; assay type: ADME, organism-based; design: dose 3.75 mg/kg, route oral; details: in vivo, 360 h
HCT-116 [8] = experiment: Antitumor activity against human HCT116 cells xenografted in mouse assessed as tumor growth inhibition at 20 mg/kg, po BID for 15 days; assay type: functional; details: HCT-116, 360 h, read-out: TGI
Method in brief: (§1)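 HCT-116 colon carcinoma xenografts in mice. Compound given orally twice daily. Efficacy expressed as percent tumour growth inhibition (TGI).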

[9] = Antitumor activity against human M24 cells xenografted in mouse assessed as tumor growth inhibition at 15 mg/kg, po BID for 15 days; assay type: functional; details: M24, 360 h, read-out: TGI
[10] = Oral bioavailability in dog; assay type: ADME, organism-based, Canis lupus familiaris; details: in vivo
[11] = Oral bioavailability in rat at 10 mg/kg; assay type: ADME, organism-based; details: in vivo
Mus musculus [12] = experiment: Free dug level in mouse xenografted with human M24 cells at 15 mg/kg, po BID for 15 days; assay type: ADME, organism-based; design: dose 15 mg/kg, route oral; details: in vivo, 360 h
Method in brief: (§2)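 The read-out is free drug exposure, reported as unbound average concentration (free Cave) in nM. It was obtained from mice dosed orally at the stated regimen, sid or bid, during the xenograft efficacy study.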

[13] = molecular target: T2, Serine/threonine-protein kinase D3 (Homo sapiens) (UniProt O94806); experiment: Inhibition of PKD3; details: concentration not given here
T2 sequence (whole entry): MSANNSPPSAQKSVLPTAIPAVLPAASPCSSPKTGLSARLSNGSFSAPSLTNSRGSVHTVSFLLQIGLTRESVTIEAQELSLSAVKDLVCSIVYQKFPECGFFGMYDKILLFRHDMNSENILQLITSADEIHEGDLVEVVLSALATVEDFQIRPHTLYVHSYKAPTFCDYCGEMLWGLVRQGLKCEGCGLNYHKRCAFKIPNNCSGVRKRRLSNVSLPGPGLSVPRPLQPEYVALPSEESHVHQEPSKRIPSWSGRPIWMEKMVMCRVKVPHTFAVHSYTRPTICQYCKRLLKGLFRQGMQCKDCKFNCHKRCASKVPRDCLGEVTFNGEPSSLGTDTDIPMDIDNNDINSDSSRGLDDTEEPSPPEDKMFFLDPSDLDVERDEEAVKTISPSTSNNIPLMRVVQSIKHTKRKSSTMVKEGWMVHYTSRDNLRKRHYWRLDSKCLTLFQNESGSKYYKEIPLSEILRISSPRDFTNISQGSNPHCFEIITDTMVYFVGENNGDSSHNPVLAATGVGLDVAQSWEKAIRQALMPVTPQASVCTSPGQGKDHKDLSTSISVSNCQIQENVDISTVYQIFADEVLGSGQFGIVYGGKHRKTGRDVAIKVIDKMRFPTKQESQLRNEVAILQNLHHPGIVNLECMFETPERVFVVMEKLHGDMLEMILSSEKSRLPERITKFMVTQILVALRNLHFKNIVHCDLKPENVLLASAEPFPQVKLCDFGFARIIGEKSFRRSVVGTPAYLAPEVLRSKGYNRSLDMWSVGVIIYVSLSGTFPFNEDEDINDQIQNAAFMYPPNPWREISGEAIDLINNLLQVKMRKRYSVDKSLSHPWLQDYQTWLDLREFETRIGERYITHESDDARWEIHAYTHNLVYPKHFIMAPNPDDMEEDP

[14] = Clearance in dog; assay type: ADME, organism-based, Canis lupus familiaris; details: in vivo
[15] = Half life in rat at 5 mg/kg, iv and 10 mg/kg, po; assay type: ADME, organism-based; details: in vivo
[16] = molecular target: Mitogen-activated protein kinase 3 (Homo sapiens) (UniProt P27361); experiment: Inhibition of ERK1; details: concentration not given here
Mitogen-activated protein kinase 3 (Homo sapiens), sequence (P27361 whole entry): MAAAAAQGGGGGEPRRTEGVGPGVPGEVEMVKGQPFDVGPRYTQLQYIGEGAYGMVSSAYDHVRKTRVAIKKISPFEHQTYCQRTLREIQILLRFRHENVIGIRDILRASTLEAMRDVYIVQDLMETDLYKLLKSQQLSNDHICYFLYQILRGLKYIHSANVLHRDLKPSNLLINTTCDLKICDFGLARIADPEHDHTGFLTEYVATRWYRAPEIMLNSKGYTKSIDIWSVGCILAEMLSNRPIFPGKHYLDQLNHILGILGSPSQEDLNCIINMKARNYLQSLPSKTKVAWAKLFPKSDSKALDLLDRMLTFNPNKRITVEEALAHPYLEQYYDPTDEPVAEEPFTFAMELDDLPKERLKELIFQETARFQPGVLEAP

Mus musculus [17] = experiment: Free dug level in mouse xenografted with human M24 cells at 7.5 mg/kg, po BID for 15 days; assay type: ADME, organism-based; design: dose 7.5 mg/kg, route oral; details: in vivo, 360 h; method in brief: as §2
[18] = molecular target: T3, Glycogen synthase kinase-3 beta (Homo sapiens, UniProt P49841)
Target sequence in this assay (P49841 whole entry): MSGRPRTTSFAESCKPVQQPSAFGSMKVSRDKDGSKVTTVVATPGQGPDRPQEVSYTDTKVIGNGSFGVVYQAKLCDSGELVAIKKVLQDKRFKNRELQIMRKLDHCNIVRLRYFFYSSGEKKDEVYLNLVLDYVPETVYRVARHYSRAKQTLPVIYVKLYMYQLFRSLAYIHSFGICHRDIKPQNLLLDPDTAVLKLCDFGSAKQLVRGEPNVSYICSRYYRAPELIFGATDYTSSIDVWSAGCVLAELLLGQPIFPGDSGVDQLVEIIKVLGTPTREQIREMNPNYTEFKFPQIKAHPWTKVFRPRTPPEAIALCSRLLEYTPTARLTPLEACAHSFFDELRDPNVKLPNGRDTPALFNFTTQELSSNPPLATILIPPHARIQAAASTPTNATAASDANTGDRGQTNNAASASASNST

[19] = Half life in dog; assay type: ADME, organism-based, Canis lupus familiaris; details: in vivo
[20] = Clearance in rat at 5 mg/kg, iv and 10 mg/kg, po; assay type: ADME, organism-based; details: in vivo
[21] = molecular target: T1, Mitogen-activated protein kinase 1; experiment: Inhibition of Erk2 at 1000 nM
[22] = molecular target: T3, Glycogen synthase kinase-3 beta; experiment: Inhibition of GSK3beta at 1000 nM
Target sequence in this assay (P49841 whole entry, looked up): as the sequence (P49841 whole entry) above

[23] = Octanol/buffer partition coefficient, log D of the compound at pH 7.4; assay type: physicochemical
[24] = molecular target: Serine/threonine-protein kinase PAK 4 (Homo sapiens, UniProt O96013); experiment: Inhibition of PAK4-mediated GEF-H1 phosphorylation at Ser810 by cell based assay; details: read-out: EC50
Serine/threonine-protein kinase PAK 4, sequence (O96013 whole entry): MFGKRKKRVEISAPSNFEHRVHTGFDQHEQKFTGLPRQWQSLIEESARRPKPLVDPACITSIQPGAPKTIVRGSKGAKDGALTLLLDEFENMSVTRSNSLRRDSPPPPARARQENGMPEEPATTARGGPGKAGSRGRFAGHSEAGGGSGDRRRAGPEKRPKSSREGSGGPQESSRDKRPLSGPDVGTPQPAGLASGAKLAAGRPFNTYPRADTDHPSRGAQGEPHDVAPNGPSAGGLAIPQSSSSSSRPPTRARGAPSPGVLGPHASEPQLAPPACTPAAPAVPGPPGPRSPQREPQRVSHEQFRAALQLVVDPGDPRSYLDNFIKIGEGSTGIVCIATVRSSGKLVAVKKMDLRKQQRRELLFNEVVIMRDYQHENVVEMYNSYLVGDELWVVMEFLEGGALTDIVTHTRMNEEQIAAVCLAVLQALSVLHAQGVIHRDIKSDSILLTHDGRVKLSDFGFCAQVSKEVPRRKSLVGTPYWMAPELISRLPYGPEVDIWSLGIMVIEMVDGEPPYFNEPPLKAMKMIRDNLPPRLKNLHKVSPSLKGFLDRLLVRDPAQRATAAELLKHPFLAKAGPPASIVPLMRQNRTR

[25] = molecular target: Cyclin-dependent kinase 2 (Homo sapiens, UniProt P24941)
HCT-116 [26] = experiment: Antitumor activity against human HCT116 cells xenografted in mouse assessed as tumor growth inhibition at 12.5 mg/kg, po BID for 15 days; assay type: functional; details: HCT-116, 360 h, read-out: TGI; method in brief: as §1
Homo sapiens [27] = species on record: Homo sapiens; experiment: Inhibition of PCTAIRE; details: concentration not given here
Homo sapiens [28] = species on record: Homo sapiens; experiment: Inhibition of PKA at 1000 nM
[29] = Metabolic stability in human liver microsomes assessed as extraction ratio; assay type: ADME, Microsome; details: read-out: ERH
[30] = Antitumor activity against human M24 cells xenografted in mouse assessed as tumor growth inhibition at 3.75 mg/kg, po BID for 15 days; assay type: functional; details: M24, 360 h, read-out: TGI
[31] = Antitumor activity against human M24 cells xenografted in mouse assessed as tumor growth inhibition at 7.5 mg/kg, po BID for 15 days; assay type: functional; details: M24, 360 h, read-out: TGI

Serine/threonine-protein kinase MARK1, sequence (Q9P0L2 whole entry): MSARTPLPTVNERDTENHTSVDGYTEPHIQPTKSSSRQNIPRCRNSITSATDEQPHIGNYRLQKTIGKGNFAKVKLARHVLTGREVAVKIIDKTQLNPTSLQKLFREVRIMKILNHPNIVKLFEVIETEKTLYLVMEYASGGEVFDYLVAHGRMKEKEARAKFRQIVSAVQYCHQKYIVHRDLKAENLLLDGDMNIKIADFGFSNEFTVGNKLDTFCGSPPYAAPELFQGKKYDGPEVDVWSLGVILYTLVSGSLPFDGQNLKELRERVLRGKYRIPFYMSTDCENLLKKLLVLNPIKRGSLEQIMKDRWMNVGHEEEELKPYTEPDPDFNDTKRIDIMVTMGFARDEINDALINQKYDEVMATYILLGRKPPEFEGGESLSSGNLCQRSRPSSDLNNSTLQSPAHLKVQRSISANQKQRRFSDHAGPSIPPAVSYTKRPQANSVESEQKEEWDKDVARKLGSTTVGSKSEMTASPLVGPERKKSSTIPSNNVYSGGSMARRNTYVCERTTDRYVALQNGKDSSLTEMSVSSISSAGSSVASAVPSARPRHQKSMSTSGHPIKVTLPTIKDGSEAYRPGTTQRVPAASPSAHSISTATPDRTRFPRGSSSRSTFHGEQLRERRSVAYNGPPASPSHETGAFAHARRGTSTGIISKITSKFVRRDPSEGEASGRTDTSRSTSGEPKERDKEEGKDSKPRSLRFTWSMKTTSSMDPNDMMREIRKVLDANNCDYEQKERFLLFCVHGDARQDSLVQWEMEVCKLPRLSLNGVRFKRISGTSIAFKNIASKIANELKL

SMILES: CN(C)C[C@@H](OC(=O)N1Cc2c(NC(=O)C(C)(C)C)n[nH]c2C1(C)C)c1ccccc1
- IC50 [1]: 115 nM
- Vd [2]: 2.8 L/kg
- inhibition [3]: > 70%
- IC50 [4]: 170 nM
- efflux ratio [5]: 9.9
- inhibition (Homo sapiens [6]): > 70%
- Drug uptake(free) (Mus musculus [7]): 5.3 nM
- inhibition in vivo at 20 mg/kg (HCT-116 [8]): 52%
- inhibition in vivo at 15 mg/kg [9]: 68%
- bioavailability [10]: 20%
- bioavailability [11]: 15%
- Drug uptake(free) (Mus musculus [12]): 50.5 nM
- inhibition [13]: > 40%
- clearance [14]: 12 mL/min/kg
- half-life [15]: 48 min
- inhibition [16]: > 40%
- Drug uptake(free) (Mus musculus [17]): 28.3 nM
- IC50 [18]: 227 nM
- half-life [19]: 132 min
- clearance [20]: 52 mL/min/kg
- inhibition [21]: > 70%
- inhibition [22]: > 70%
- logD [23]: 2.52
- EC50 [24]: 4 nM
- IC50 [25]: 450 nM
- inhibition in vivo at 12.5 mg/kg (HCT-116 [26]): 37%
- inhibition (Homo sapiens [27]): > 40%
- inhibition (Homo sapiens [28]): > 70%
- hepatic extraction ratio [29]: 0.44
- inhibition in vivo at 3.75 mg/kg [30]: 41%
- inhibition in vivo at 7.5 mg/kg [31]: 61%
